The whole screen tested about 2,300 compounds, of which about 25 (1%) were called active.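 Rule for the calls: active = mean inhibition over three replicate wells above the hit threshold derived in the earlier primary screen (cut at about 45% in these data); inactive = the rest.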 Only a selection was taken, and actives are over-represented in it overall.
The compounds below were run on Hepatitis C virus core protein (core106 dimerization) (assay: inhibitors of HCV core protein dimerization, confirmation, biochemical, TR-FRET, triplicate (AID 2152;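 note: 0% = DMSO wells and 100% = unlabelled core106 competitor control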)). Details: TR-FRET GST-/Flag-core106 dimerization, HTRF; at 5 µM; hits give high values.
Procedure, shortened: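 Test system: GST- and Flag-tagged HCV core106 peptides, dimerization via antibody TR-FRET / Amount: 17 nM Flag- plus 13.5 nM GST-core106 / Probe or stimulus: Eu(K)-anti-GST plus XL665-anti-FLAG antibodies / Compound dosing: one 5 µM dose, 0.5% DMSO / Times: 4 h incubation, 22.5 °C / Technique: TR-FRET, 340 nm excitation, 671/617 nm emission / Evaluation: percent inhibition from emission ratio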

Structure (SMILES)	inhibition
O=C(COC(=O)C1c2ccccc2Oc2ccccc21)Nc1ccc2c(c1)OCO2	-1.06% (inactive)
COc1cccc(/C=N/NC(=O)c2nc(-c3ccccc3)cc(-c3ccccc3)n2)c1	6.79% (inactive)
COc1cc(-c2cc(C(=O)OCC(=O)Nc3ccc4c(c3)OCO4)c3ccccc3n2)cc(OC)c1OC	4.02% (inactive)
CC1Cc2ccccc2N1Cc1cc(=O)n2ccsc2n1 (centres undefined)	3.14% (inactive)
O=C(CN(c1ccc(Cl)c(C(F)(F)F)c1)S(=O)(=O)c1ccccc1)N/N=C/c1cccc2c1OCCO2	-4.47% (inactive)
COc1ccc(/C=N/NC(=O)c2nn(-c3ccc(Cl)cc3)c(=O)c3c(N)scc23)cc1	9.33% (inactive)
Cc1cc(C(=O)CSc2nnc(-c3ccc(OC(F)F)cc3)o2)c(C)n1Cc1cccs1	-10.5% (inactive)
O=C(COc1ccc([N+](=O)[O-])cc1)Nc1nnc(-c2cccnc2)s1	16.4% (inactive)
O=Cc1cn(-c2ccccc2)nc1-c1cc2c(ccc3ccccc32)oc1=O	-0.21% (inactive)
Cc1ccc(C2CC(=O)N3CN(c4ccc(Br)cc4)CSC3=C2C#N)o1 (centres undefined)	-1.74% (inactive)
O=c1nc2s/c(=C\c3ccco3)c(=O)n2nc1Cc1ccc(F)cc1	14.3% (inactive)
C=CCn1nnc2sc3c(c2c1=O)CCC(C)C3 (centres undefined)	-1.29% (inactive)
O=C(/C=C\c1ccc2c(c1)OCO2)Nc1c2c(nn1-c1ccc(Cl)cc1)CSC2	-1.47% (inactive)
COC/C=C/C1=CC2=CC(=O)C(C)(OC(=O)c3cnc4ccccc4n3)C(=O)C2=CN1Cc1ccc(OC)cc1 (centres undefined)	2.72% (inactive)
Cn1c(SCC(=O)Nc2sccc2C#N)nnc1-c1ccccc1	-0.16% (inactive)
C/C=C\C=C/C(=O)Nc1cccc(C2=NOC3(C2)C[C@@H](C(N)=O)N(C(=O)[C@H]2CCC(=O)N2)C3)c1 (some centres undefined)	-14.3% (inactive)
COc1ccc(C(=O)[C@H]2[C@H]3C(=O)N(c4ccc(C)cc4)C(=O)[C@H]3C3C=CC=NN32)cc1 (some centres undefined)	2.52% (inactive)
CC1=C(C#N)C(=O)N(C2CCS(=O)(=O)C2)C(=O)/C1=C\c1ccco1 (centres undefined)	56.2% (active)
COc1ccc(C(=O)N/C(=C/c2cccc3ccccc23)C(=O)NCCc2c[nH]c3ccccc23)cc1OC	-0.16% (inactive)
Cc1ccc(C)c(NC(=O)CN(C)C(=O)c2cccc(-n3cccc3)c2)c1	4.94% (inactive)
Cc1ccccc1N1CC(C(=O)Nc2nnc(SCc3ccccn3)s2)CC1=O (centres undefined)	0.24% (inactive)
C=CCN1C=C2C(=O)C(C)(OC(=O)CCc3ccccc3)C(=O)C=C2C=C1c1ccc(C#N)cc1 (centres undefined)	0.52% (inactive)
O=C(Nc1ccccc1)c1ccc(Nc2c([N+](=O)[O-])cc([N+](=O)[O-])c3ccccc23)cc1	1.02% (inactive)
N#C/C(=N\Nc1ccc(S(=O)(=O)N2CCc3ccccc32)cc1)C(N)=S	-0.77% (inactive)
O=c1c2ccccc2nc2sc3ccccc3n12	-1% (inactive)
O=C(O)C/C(=C\c1cc(Cl)c2c(c1)OCO2)c1nc2ccccc2s1	4.02% (inactive)
COc1ccc(CCNC(=O)c2ccc3c(c2)NC(=O)C(CSCc2cc(C)ccc2C)N3)cc1OC (centres undefined)	2.87% (inactive)

Structure (SMILES)	inhibition
O=C(Cn1c(=O)c2c(ncn2C2CCCC2)n(Cc2ccccc2)c1=O)N1CCc2ccccc21	5.72% (inactive)
O=C(NCc1ccco1)C(c1ccco1)N(C(=O)Cn1nnc2ccccc21)c1ccc2c(c1)CCC2 (centres undefined)	6.56% (inactive)
CC1(C)Cc2c(C#N)c(N3CCN(C(=O)c4ccccc4Cl)CC3)nc(-c3ccco3)c2CS1	16.3% (inactive)
O=C1c2ccccc2C(Nc2ccc3c(c2)OCO3)N1Cc1ccc2c(c1)OCO2 (centres undefined)	-1.13% (inactive)
N#Cc1ccc(C23CC4(C2)[C@H](CN(P(=O)(c2ccccc2)c2ccccc2)[C@@H]4c2ccccc2)C3c2ccc(Cl)nc2)cc1 (some centres undefined)	8.04% (inactive)
Cc1ccc2nc(C)cc(C(=O)OCC(=O)c3ccc(Cl)c([N+](=O)[O-])c3)c2c1	-4.97% (inactive)
N=c1c(C(=O)NCc2ccco2)cc2c(=O)n3ccccc3nc2n1Cc1ccc(Cl)cc1	9.28% (inactive)
Cc1cc(Br)c2nc3c(c(C(=O)O)c2c1)CCCCC3	46.4% (active)
Cc1ccc(Cc2c(C)nc3nc(SCC(=O)NCCCN4CCCCCC4)nn3c2C)cc1	89.8% (active)
O=c1c2c3nc4ccccc4nc3n(/N=C/c3ccco3)c2ncn1CCC1=CCCCC1	2.56% (inactive)
N#Cc1c(-c2cccc(F)c2)cc(-c2ccccc2)nc1Br	9.78% (inactive)
CCOC(=O)C1=C(c2ccccc2)NC(=S)NC1c1cc([N+](=O)[O-])ccc1OC (centres undefined)	-1.99% (inactive)
Cc1cccc(N2CSC3=C(C#N)C(c4ccc(C)o4)CC(=O)N3C2)c1 (centres undefined)	50.5% (active)
N#CC1=C(N)SC(N)=C(C#N)C1CCc1ccccc1	-1.8% (inactive)
Cc1cccc(N2CC(C(=O)Nc3nnc(SCC(=O)N4CCOCC4)s3)CC2=O)c1 (centres undefined)	11.4% (inactive)
COc1ccc(CC(=O)Nc2ccc(-c3nnc(-c4ccccc4)o3)cc2)cc1	11.4% (inactive)
O=c1ccc2c(-c3ccccc3)c3ccc(O)cc3oc-2c1	-13.9% (inactive)
COc1ccc(-n2nc3cc(C)c(NC(=S)NC(=O)c4ccccc4C)cc3n2)cc1	14.3% (inactive)
CCCN(CCC)C(=O)CC(c1ccc(F)cc1)c1ccco1 (centres undefined)	-2.6% (inactive)
CCOc1cc(/C=N/NC(N)=O)cc(Br)c1OCC(=O)Nc1cccc2ccccc12	2.46% (inactive)
O=C(c1cc(-c2ccccn2)nc2ccc(Br)cc12)N1CCN(S(=O)(=O)c2ccccc2)CC1	17% (inactive)
C/C=C\C=C/C(=O)Nc1cccc(C2=NOC3(C2)C[C@@H](C(N)=O)N(C(=O)/C=C/CC)C3)c1 (some centres undefined)	5.44% (inactive)
CN(C(=O)COC(=O)c1cc(-c2ccco2)nc2ccccc12)C1CCS(=O)(=O)C1 (centres undefined)	49.6% (active)
O=[N+]([O-])c1ccc(Oc2cc(NC3CCCCCCC3)c([N+](=O)[O-])cc2[N+](=O)[O-])cc1	-0.42% (inactive)
Cc1ccc(NC(=O)N(Cc2ccc3c(c2)OCO3)Cc2cc3cc4c(cc3[nH]c2=O)OCCO4)cc1	2.67% (inactive)
CC1=CC(=O)c2c(O)ccc(O)c2C1=O	35% (inactive)
Cc1cc(-c2csc(NC(=O)c3cc4ccccc4o3)n2)c(C)n1C	22.5% (inactive)

— PubChem BioAssay AID2152 (The Scripps Research Institute Molecular Screening Center, 2009)
